Data published in ChEMBL document CHEMBL3826928, “Incorporation of Phosphonate into Benzonaphthyridine Toll-like Receptor 7 Agonists for Adsorption to Aluminum Hydroxide” (J Med Chem, 2016).

Assays:
[1] = molecular target: T1, Toll-like receptor 7 (Homo sapiens) (UniProt Q9NYK1); assay: Agonist activity at human TLR7 expressed in HEK293 cells incubated for 6 hrs by luciferase reporter gene assay relative to resiquimod; type: cell-based
T1 sequence (whole entry): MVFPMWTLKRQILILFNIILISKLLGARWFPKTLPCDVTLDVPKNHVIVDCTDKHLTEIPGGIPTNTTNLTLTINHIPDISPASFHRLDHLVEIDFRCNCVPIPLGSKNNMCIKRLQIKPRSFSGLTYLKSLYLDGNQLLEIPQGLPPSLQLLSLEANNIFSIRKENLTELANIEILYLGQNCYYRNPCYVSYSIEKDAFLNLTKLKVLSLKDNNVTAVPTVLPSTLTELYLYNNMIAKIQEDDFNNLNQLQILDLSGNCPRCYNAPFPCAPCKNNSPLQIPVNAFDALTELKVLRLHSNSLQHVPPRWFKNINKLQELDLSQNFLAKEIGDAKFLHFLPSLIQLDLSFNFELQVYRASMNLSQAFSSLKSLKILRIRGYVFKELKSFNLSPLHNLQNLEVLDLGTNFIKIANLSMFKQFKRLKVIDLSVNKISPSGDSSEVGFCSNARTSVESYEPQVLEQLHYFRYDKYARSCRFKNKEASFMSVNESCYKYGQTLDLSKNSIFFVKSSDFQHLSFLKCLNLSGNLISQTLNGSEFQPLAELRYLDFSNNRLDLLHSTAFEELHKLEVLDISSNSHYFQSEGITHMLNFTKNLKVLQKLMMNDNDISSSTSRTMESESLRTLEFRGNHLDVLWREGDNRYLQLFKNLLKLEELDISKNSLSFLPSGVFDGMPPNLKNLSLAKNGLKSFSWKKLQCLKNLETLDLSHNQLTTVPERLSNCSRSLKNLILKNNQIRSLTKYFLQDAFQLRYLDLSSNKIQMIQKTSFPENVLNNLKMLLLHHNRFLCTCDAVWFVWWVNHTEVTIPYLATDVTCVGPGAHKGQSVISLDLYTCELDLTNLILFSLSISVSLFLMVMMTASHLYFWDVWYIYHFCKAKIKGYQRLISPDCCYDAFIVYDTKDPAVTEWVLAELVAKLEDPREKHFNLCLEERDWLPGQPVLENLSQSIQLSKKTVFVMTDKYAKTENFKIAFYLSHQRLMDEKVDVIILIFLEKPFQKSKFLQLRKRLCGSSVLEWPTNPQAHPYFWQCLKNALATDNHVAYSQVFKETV
Summary of the method: (§1)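 HEK293 stably carrying NF-κB-firefly luciferase reporter plus human TLR7 (best resiquimod-responding clone), maintained under puromycin/blasticidin. 25 000 cells per well in DMEM with 3% FCS.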

[2] = molecular target: T2, Toll-like receptor 7 (Homo sapiens, UniProt Q9NYK1); assay: Agonist activity at human TLR7 expressed in HEK293 cells incubated for 6 hrs by luciferase reporter gene assay; type: cell-based; summary of the method: as §1
T2 sequence (Q9NYK1 whole entry): T1 sequence (whole entry)

[3] = molecular target: T3, Toll-like receptor 7 (Mus musculus, UniProt P58681); assay: Agonist activity at TLR7 in Balb/c mouse splenocytes assessed as induction of IL-6 secretion in supernatant after 18 hrs; type: cell-based
T3 sequence (P58681 whole entry): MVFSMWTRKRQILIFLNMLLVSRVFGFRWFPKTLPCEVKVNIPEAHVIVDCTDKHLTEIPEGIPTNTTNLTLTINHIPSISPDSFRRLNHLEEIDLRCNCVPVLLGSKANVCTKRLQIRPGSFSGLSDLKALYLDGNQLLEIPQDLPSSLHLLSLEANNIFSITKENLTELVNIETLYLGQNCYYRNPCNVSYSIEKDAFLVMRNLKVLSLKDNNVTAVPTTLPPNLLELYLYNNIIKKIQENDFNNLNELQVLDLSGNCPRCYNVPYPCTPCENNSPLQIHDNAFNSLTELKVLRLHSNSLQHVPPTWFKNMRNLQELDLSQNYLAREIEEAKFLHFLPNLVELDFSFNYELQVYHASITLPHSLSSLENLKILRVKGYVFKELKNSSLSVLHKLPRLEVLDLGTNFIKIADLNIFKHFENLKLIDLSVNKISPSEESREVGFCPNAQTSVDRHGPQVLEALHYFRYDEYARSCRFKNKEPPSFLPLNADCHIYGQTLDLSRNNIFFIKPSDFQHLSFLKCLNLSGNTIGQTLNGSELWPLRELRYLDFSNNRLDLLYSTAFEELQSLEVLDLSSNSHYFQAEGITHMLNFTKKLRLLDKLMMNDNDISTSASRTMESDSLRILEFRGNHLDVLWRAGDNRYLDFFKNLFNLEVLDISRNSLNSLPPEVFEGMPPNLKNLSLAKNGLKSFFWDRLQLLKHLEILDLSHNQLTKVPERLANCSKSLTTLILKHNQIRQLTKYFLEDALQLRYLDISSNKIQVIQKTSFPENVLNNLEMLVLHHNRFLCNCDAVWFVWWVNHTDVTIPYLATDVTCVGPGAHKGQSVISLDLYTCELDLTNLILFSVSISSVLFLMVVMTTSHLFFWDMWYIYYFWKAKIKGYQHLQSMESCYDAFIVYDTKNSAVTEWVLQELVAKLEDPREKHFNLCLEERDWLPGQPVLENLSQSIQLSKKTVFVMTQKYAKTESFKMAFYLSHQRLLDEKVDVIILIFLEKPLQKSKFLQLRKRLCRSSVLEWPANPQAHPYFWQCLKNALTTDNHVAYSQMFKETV
Summary of the method: (§2)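 Spleens from female BALB/c mice (6−10 weeks), single-cell suspension, RBC lysis; 5 × 10⁵ splenocytes per well in RPMI 1640 with 10% FCS, 2-ME. Compounds as sodium salts (1 equiv NaOH) from 10 mM water stocks, 3-fold 10-point dilutions from 30 μM.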

[4] = molecular target: T4, Toll-like receptor 7 (Mus musculus) (UniProt P58681); assay: Agonist activity at TLR7 in Balb/c mouse splenocytes assessed as induction of IL-6 secretion in supernatant after 18 hrs relative to resiquimod; type: cell-based; summary of the method: as §2
T4 sequence (whole entry): T3 sequence (P58681 whole entry)

[5] = molecular target: T1, Toll-like receptor 7 (Homo sapiens); assay: Agonist activity at TLR7 in human PBMC assessed as induction of IL-6 secretion in supernatant after 18 hrs relative to resiquimod; type: cell-based
Summary of the method: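 Isolated human PBMCs washed in PBS, resuspended in RPMI1640 with 10% heat-inactivated FBS, pyruvate, HEPES, at 1 × 10⁶ cells/mL. Compounds as in-situ sodium salts from 10 mM aqueous stocks, 3-fold 10-point dilutions from 30 μM.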

[6] = Adsorption on alum in pH 6.5 histidine buffer assessed as compound adsorbed at 1 mg/ml incubated for 1 hr by LC-MS analysis relative to control; type: physicochemical; conditions: pH 6.5, 1 h
Summary of the method: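 Compound dissolved in endotoxin-free water, then combined with Alhydrogel alum suspension and 100 mM histidine pH 6.5 stock; final 1 mg/mL compound, 3 mg/mL alum in 10 mM histidine, gently agitated 1 h at room temperature. Aliquot centrifuged 13 000 rpm 10 min; supernatant analysed by LCMS against nonadsorbed reference to give unbound fraction, bound fraction derived indirectly.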

[7] = Adsorption on alum in pH 6.5 histidine buffer assessed as compound adsorbed at 1 mg/ml incubated for 1 hr in presence of inorganic phosphate by LC-MS analysis; type: physicochemical; conditions: pH 6.5, 1 h

SMILES | %max [1] | EC50 [2] | EC50 [3] | %max [4] | %max [5] | Activity [6] | Activity [7]
Cc1cc(OCCCC(F)(F)P(=O)(O)O)ccc1CCc1cnc2c(N)nc3cc(CCC(=O)O)ccc3c2c1 | 95% | 240 nM | 2400 nM | 74% | 35% | 95% | Not Active
Cc1cc(OCCOCCOCCP(=O)(O)O)ccc1CCc1cnc2c(N)nc3cc(CCC(=O)O)ccc3c2c1 | 110% | 350 nM | 190 nM | 140% | 58% | 97% | Not Active
Cc1ccc2c(c1)nc(N)c1ncc(CCc3ccc(OCCCP(=O)(O)O)cc3C)cc12 | – | 230 nM | 1100 nM | 98% | – | ND(Insoluble) | –
Cc1ccc2c(c1)nc(N)c1ncc(CCc3ccc(OCCOCCOCCC(F)(F)P(=O)(O)O)cc3C)cc12 | 95% | 1200 nM | 810 nM | 100% | 36% | 98% | Not Active
Cc1cc(OCCOCCOCCC(F)(F)P(=O)(O)O)ccc1CCc1cnc2c(N)nc3cc(CCC(=O)O)ccc3c2c1 | 100% | 39 nM | 1200 nM | 80% | 35% | 97% | Not Active
